In ChEMBL document CHEMBL1128295 (J Med Chem, 1995):
“And” between values parts separate entries of the source, which are not always exact repeats. Equal values may be shown once. The source made the active and inactive calls. The calls are words filed in the database; no cut-off is given here.

Tests used:
[1] = target: Histamine H1 receptor (Cavia porcellus) (UniProt P31389); test: Contractile effect on isolated guinea pig ileal segments is a measure of H1 (histamine) receptor agonistic activity relative to histamine.; type: functional
[2] = target: Histamine H1 receptor (Cavia porcellus) (UniProt P31389); test: The H1 receptor-mediated nature of the ileum contractionhas been verified by competition experiments with the H1 receptor antagonist mepyramine; O=effect could be antagonized with 1 uM Mepyramine added to the bath solution when a plateau was re; type: functional, tissue-based
[3] = target: Histamine H1 receptor (Cavia porcellus) (UniProt P31389); test: H1-Histamine receptor agonism on guinea pig ileum as intrinsic activity given as 1.0 with respect to histamine (paired 't'test; p>0.05).; type: functional, tissue-based
[4] = target: Histamine H1 receptor (Cavia porcellus) (UniProt P31389); test: Contractile effect on isolated guinea pig ileal segments by H1 (histamine) receptor agonism.; type: functional
[5] = target: Histamine H1 receptor (Cavia porcellus) (UniProt P31389); test: Contractile effects on guinea pig aorta as histamine H1 receptor agonism; type: functional, tissue-based
In short: (§1)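 Endothelium-denuded 4–6 mm guinea pig thoracic aortic rings, isometric (preload 10 mN), modified Krebs-Henseleit, 37 °C, 95% O2/5% CO2. […] Cumulative curves with 30 μM corticosterone, 100 μM cimetidine, 0.1 μM (R,S)-propranolol and phentolamine present.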

[6] = target: Histamine H1 receptor (Cavia porcellus) (UniProt P31389); test: Contractile effect on isolated guinea pig aorta is a measure of H1 (histamine) receptor agonistic activity relative to histamine; type: functional, tissue-based; in short: as §1
[7] = target: Histamine H2 receptor (Cavia porcellus) (UniProt P47747); test: Histamine H2 receptor agonism activity was determined on the isolated Guinea pig Atrium was determined as Intrinsic activity with respect to Histamine; type: functional
In short: (§2)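 Spontaneously beating guinea pig right atrium, isometric, resting force 5 mN, (R,S)-metoprolol 300 nM present throughout.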

[8] = target: Histamine H1 receptor (Cavia porcellus) (UniProt P31389); test: H1-Histamine receptor agonism on Guinea pig aorta was evaluated as Intrinsic activity given as 1.0 with respect to histamine (paired 't'test;p>0.05); type: functional, tissue-based; in short: as §1
[9] = target: Histamine H1 receptor (Cavia porcellus) (UniProt P31389); test: The H1 receptor-mediated nature of the ileum contractionhas been verified by competition experiments with the H1 receptor antagonist mepyramine; type: functional, tissue-based
[10] = target: Histamine H2 receptor (Cavia porcellus) (UniProt P47747); test: Histamine H2 receptor agonism activity was determined on the isolated Guinea pig Atrium was determined as pD'2; type: functional; in short: as §2
[11] = target: Histamine H1 receptor (Cavia porcellus) (UniProt P31389); test: H1-Histamine receptor agonism on Guinea pig aorta was evaluated as Intrinsic activity given as 1.0 with respect to histamine (paired 't'test;p>0.05)(SEM 0.01-0.12); type: functional, tissue-based
[12] = target: Histamine H1 receptor (Cavia porcellus) (UniProt P31389); test: Contractile effects of compound on the guinea pig aorta as a measure of histamine H1 receptor agonism; f - effect could be antagonized with 1 pM mepyramine added to the bath solution when a plateau was reached.; type: functional, tissue-based; conditions: filed as agonist, in the assay text read “1 µM mepyramine” for “1 pM mepyramine”; in short: as §1
[13] = target: Histamine H1 receptor (Cavia porcellus) (UniProt P31389); test: H1-Histamine receptor agonism on Guinea pig aorta was evaluated as Intrinsic activity given as 1.0 with respect to histamine (paired 't'test;p>0.05) (SEM0.03-0.18); type: functional, tissue-based; in short: as §1
[14] = target: Histamine H1 receptor (Cavia porcellus) (UniProt P31389); test: H1-Histamine receptor agonism on Guinea pig aorta was evaluated as Intrinsic activity given as 1.0 with respect to histamine (paired 't'test;p>0.05) (SEM 0.01-0.12); type: functional, tissue-based; in short: as §1
[15] = target: Histamine H1 receptor (Cavia porcellus) (UniProt P31389); test: The H1 receptor-mediated nature of the ileum contractionhas been verified by competition experiments with the H1 receptor antagonist mepyramine;O=effect could be antagonized with 1 uM Mepyramine added to the bath solution when a plateau was rea; type: functional, tissue-based
[16] = species: Cavia porcellus; test: Relative activity with respect to Histamine on guinea pig ileum..; type: functional
In short: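 Guinea pig ileum segments (either sex), 1.5 cm, mounted isotonically under 5 mN preload in Tyrode solution with 0.1 μM atropine, 95% O2/5% CO2 gassed, 37 °C. […] Potency is read from graphically analysed concentration–effect curves as geometric means.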

[17] = target: Histamine H1 receptor (Mus musculus) (UniProt P70174); test: In vivo binding of H1 receptor Agonists measured by binding of [3H]mepyramine to Mouse cerebral cortex at the dosage of ( 30 mg/kg(no. of mice treated= 5 ); conditions: at 30 mg/kg
[18] = target: Histamine H1 receptor (Mus musculus) (UniProt P70174); test: In vivo binding of H1 receptor Agonists measured by binding of [3H]mepyramine to Mouse cerebral cortex at the dosage of ( 100 mg/kg(no. of mice treated= 3 ); conditions: at 100 mg/kg
[19] = target: Histamine H1 receptor (Mus musculus) (UniProt P70174); test: In vivo binding of H1 receptor Agonists measured by binding of [3H]mepyramine to Mouse cerebral cortex at the dosage of ( 3 mg/kg(no. of mice treated=5 ); conditions: at 3 mg/kg
[20] = target: Histamine H1 receptor (Mus musculus) (UniProt P70174); test: In vivo binding of H1 receptor Agonists measured by binding of [3H]-Mepyramine to Mouse cerebral cortex at the dosage of ( 300 mg/kg(no. of mice treated= 3 ); conditions: at 300 mg/kg
[21] = target: Histamine H1 receptor (Mus musculus) (UniProt P70174); test: In vivo binding of H1 receptor Agonists measured by binding of [3H]mepyramine to Mouse cerebral cortex at the dosage of ( 10 mg/kg(no. of mice treated=5 ); conditions: at 10 mg/kg

Sequence of Histamine H1 receptor (Cavia porcellus) (P31389 whole entry): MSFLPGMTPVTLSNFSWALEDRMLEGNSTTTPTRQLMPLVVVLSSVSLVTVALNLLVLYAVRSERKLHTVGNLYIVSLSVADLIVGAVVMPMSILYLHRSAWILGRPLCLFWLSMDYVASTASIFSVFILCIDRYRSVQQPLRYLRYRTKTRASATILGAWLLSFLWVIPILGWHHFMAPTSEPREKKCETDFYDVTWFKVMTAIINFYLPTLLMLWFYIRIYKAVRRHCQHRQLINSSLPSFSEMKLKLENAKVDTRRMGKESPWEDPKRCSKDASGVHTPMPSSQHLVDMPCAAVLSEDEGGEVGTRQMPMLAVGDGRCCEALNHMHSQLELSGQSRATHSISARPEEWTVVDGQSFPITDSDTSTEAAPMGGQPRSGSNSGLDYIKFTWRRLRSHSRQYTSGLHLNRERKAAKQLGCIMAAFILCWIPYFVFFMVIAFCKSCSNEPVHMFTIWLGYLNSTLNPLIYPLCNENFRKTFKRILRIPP
Sequence of Histamine H1 receptor (Mus musculus) (P70174 whole entry, looked up): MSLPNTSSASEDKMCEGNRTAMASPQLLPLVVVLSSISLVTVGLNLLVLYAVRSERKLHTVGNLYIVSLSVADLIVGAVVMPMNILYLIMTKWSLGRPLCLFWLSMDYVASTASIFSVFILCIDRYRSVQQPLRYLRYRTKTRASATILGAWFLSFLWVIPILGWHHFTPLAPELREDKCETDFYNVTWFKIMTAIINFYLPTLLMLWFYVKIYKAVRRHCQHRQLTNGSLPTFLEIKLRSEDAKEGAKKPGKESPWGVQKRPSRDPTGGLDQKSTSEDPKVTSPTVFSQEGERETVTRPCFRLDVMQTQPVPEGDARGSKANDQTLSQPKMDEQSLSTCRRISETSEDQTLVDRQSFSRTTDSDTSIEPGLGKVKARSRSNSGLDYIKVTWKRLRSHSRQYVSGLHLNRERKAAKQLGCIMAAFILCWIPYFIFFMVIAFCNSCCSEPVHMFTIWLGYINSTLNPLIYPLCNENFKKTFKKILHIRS
Sequence of Histamine H2 receptor (Cavia porcellus) (P47747 whole entry): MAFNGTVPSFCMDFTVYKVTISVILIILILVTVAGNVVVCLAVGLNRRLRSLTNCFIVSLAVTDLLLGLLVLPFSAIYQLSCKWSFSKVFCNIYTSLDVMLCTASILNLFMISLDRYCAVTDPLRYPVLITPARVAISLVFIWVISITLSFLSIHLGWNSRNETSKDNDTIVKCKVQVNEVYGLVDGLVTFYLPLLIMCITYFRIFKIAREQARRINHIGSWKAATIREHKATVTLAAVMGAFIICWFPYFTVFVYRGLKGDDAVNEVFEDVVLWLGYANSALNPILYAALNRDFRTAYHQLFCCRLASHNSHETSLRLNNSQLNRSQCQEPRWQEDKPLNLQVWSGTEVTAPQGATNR

Row | Relative activity [1] | Intrinsic activity [3] | pD2 [4] | Relative activity [6] [%] | pKb [9] | SMILES | other results
1 | < 1% | 0.28 | 4.57 | – | – | NCCc1c[nH]c(Cc2cccc(C(F)(F)F)c2)n1 | pKb [2]: Active
2 | 10% and 31% | 1 | 6.2 | 19 | 8.87 | NCCc1c[nH]c(-c2ccccc2)n1 | pKb [5]: 9.1; Intrinsic activity [7]: 0.2; Intrinsic activity [8]: 0.86; pD'2 [10]: < 3
3 | – | 0 | – | – | 4.73 | NCCc1c[nH]c(-c2cc3ccccc3c3ccccc23)n1 | –
4 | 54% | 1 | 6.43 | – | 8.92 | NCCc1c[nH]c(-c2cccc(OC(F)(F)F)c2)n1 | –
5 | 8% | – | – | – | – | CNCCc1ccccn1 | –
6 | 66% | 1 | 6.52 | 19 | 9.13 | NCCc1c[nH]c(-c2ccsc2)n1 | pKb [5]: 9.01; Intrinsic activity [7]: 0.13; Intrinsic activity [11]: 0.43; pD'2 [10]: < 3
7 | – | 0 | – | – | – | NCCc1c[nH]c(Cc2ccc(C(F)(F)F)cc2)n1 | PkB [9]: 4.53
8 | – | 1 | – | – | – | NCCc1c[nH]c(-c2cccc(Br)c2)n1 | Intrinsic activity [7]: 0; Intrinsic activity [8]: 0.64
9 | 4% | 1 | 5.26 | 0.9 | 8.97 | NCCc1c[nH]c(Cc2ccsc2)n1 | Intrinsic activity [8]: 0.4; pKb [12]: Agonist
10 | 96% | 1 | 6.68 | 47 | 9.28 | NCCc1c[nH]c(-c2cccc(I)c2)n1 | pKb [5]: 9.13; Intrinsic activity [7]: 0; Intrinsic activity [8]: 0.49; pD'2 [10]: 3.76
11 | 46% | 1 | 6.36 | 12 | 8.93 | NCCc1c[nH]c(-c2cccs2)n1 | pKb [5]: 8.83; Intrinsic activity [13]: 0.5; Intrinsic activity [7]: 0.25; pD'2 [10]: < 3
12 | 14% | 0.93 | 5.86 | 12 | 9.03 | NCCc1c[nH]c(-c2ccc[nH]2)n1 | pKb [5]: 9.27; Intrinsic activity [11]: 0.74
13 | 40% | – | – | – | – | COc1cccc(-c2nc(CCN)c[nH]2)c1 | –
14 | 70% | 1 | 6.54 | – | 9.03 | NCCc1c[nH]c(-c2cncc(Br)c2)n1 | –
15 | 15% | 1 | 5.87 | – | 9.04 | Cc1cccc(-c2nc(CCN)c[nH]2)c1 | –
16 | – | 0 | – | – | 3.55 | NCCc1c[nH]c(Cc2ccccc2C(F)(F)F)n1 | –
17 | – | – | 6.7 | – | 9.09 | NCCc1c[nH]cn1 | Intrinsic activity [7]: 1; Intrinsic activity [8]: 1.06
18 | 26% | 1 | 6.11 | 11 | 9.04 | NCCc1c[nH]c(-c2csc(Br)c2)n1 | pKb [5]: 8.63; Intrinsic activity [11]: 0.6
19 | 47% | 1 | 6.37 | 23 | 9.16 | NCCc1c[nH]c(-c2ccco2)n1 | pKb [5]: 9.28; Intrinsic activity [7]: 0.36; Intrinsic activity [14]: 0.47; pD'2 [10]: < 3
20 | 87% | – | – | – | – | NCCc1c[nH]c(-c2cccc(F)c2)n1 | –
21 | < 1% | 0.24 | 4.6 | – | – | NCCc1c[nH]c(-c2ccc(C(F)(F)F)cc2)n1 | pKb [15]: Active
22 | 81% | – | – | – | – | NCCc1c[nH]c(-c2cccc(Cl)c2)n1 | –
23 | < 1% | 0.26 | 4.47 | – | – | NCCc1c[nH]c(-c2ccccc2C(F)(F)F)n1 | pKb [15]: Active
24 | 3% | 0.54 | 5.11 | 0.2 | 8.91 | NCCc1c[nH]c(Cc2ccccc2Cl)n1 | Intrinsic activity [8]: 0.38; pKb [12]: Agonist
25 | 1% | 0.24 | 4.85 | – | – | NCCc1c[nH]c(-c2ccc3ccccc3c2)n1 | pKb [2]: Active
26 | 2% | 0.76 | 4.88 | 0.4 | 8.81 | NCCc1c[nH]c(Cc2cccc(Cl)c2)n1 | Intrinsic activity [8]: 0.51; pKb [12]: Agonist
27 | 3% | 1 | 5.09 | 0.8 | 8.92 | NCCc1c[nH]c(Cc2cccs2)n1 | Intrinsic activity [11]: 0.45; pKb [12]: Agonist
28 | 128% | 1 | 6.81 | 94 | 9.14 | NCCc1c[nH]c(-c2cccc(C(F)(F)F)c2)n1 | Control [17]: 98%; pKb [5]: 9.04; Intrinsic activity [7]: 0; Intrinsic activity [8]: 0.8; Control [18]: 112%; Control [19]: 101%; Control [20]: 129%; pD'2 [10]: 3.48; Control [21]: 122%

Row | SMILES | Relative activity [1] | Intrinsic activity [3] | pD2 [4] | Relative activity [6] [%] | pKb [9] | other results
29 | Cc1ncc(CCN)[nH]1 | 15% | – | – | – | – | –
30 | NCCc1c[nH]c(C(F)(F)F)n1 | 7% | 1 | 5.57 | – | 9.19 | Intrinsic activity [7]: 0.55
31 | NCCc1nccs1 | 45% | 1 | 6.36 | 18 | 9.17 | pKb [5]: 9.02; Intrinsic activity [8]: 1.02; Relative activity [16]: 20%
